Experimental data: ChEMBL document CHEMBL1121814, “Monophenolic 2-(dipropylamino)indans and related compounds: central dopamine-receptor stimulating activity” (1981)
Active and inactive are the calls of the source.

What was measured:
Rattus norvegicus [1] = test: Estimated dose giving a half-maximal decrease of the DA synthesis rate in the striatum of rat brain; I = Inactive (>45 umol/kg); type: functional, organism-based
Method in brief: (§1)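 Male Sprague–Dawley rats (200–350 g) were reserpinized, then given the drug sc in saline at four to six dose levels. NSD 1015 (100 mg/kg ip) was given 30 min before death to block decarboxylase. DOPA accumulation was measured spectrophotometrically in the limbic system and striatum as an index of DA synthesis rate. ED50 and ED100 were read from separate dose–response curves for each brain area. Experiments ran 9–12 a.m.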

Rattus norvegicus [2] = test: Estimated dose giving an approximately maximal decrease of the DA synthesis rate; I = Inactive (>45 umol/kg); type: functional, organism-based
Method in brief: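 Male Sprague-Dawley rats (200–350 g) pretreated with reserpine. Compounds dissolved in saline and given sc at four to six dose levels. Aromatic L-amino acid decarboxylase inhibited with NSD 1015 (100 mg/kg ip, 30 min before death). Brain DOPA measured spectrophotometrically as an index of DA synthesis rate. Experiments run 9–12 a.m. Dose read from separate dose–response curves for each brain area.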

Rattus norvegicus [3] = test: Estimated dose giving a half-maximal decrease of the DA synthesis rate in the limbic system of rat brain; I = Inactive (>45 umol/kg); type: functional, organism-based; method in brief: as §1
Rattus norvegicus [4] = species: Rattus norvegicus; test: Estimated dose giving an approximately maximal decrease of the DA synthesis rate; type: functional; method in brief: as §1
Rattus norvegicus [5] = species: Rattus norvegicus; test: Estimated dose giving a half-maximal decrease of the DA synthesis rate in the striatum of rat brain; type: functional; method in brief: as §1
Rattus norvegicus [6] = species: Rattus norvegicus; test: Motor activity in reserpinized rats at the biochemical ED50 dose level expressed as accumulation counts per 60 min; type: functional
Method in brief: (§2)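 Male Sprague–Dawley rats (200–350 g) pretreated with reserpine 10 mg/kg ip 6 h beforehand. Drugs in saline given sc at doses matching the biochemical ED50 and ED100 for the DA-synthesis decrease. Each rat was caged singly in a photocell motility meter right after dosing and counts were accumulated over 60 min, testing between 1 and 6 p.m. Means ± SEM, n = 3–4, compared by ANOVA then Student's t test.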

Rattus norvegicus [7] = species: Rattus norvegicus; test: Motor activity in reserpinized rats at the biochemical ED100 dose level expressed as accumulation counts per 60 min; type: functional; method in brief: as §2
Canis familiaris [8] = species: Canis familiaris; test: Total dose at which the animal vomits; type: functional, Canis lupus familiaris
Method in brief: (§3)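 Four female beagles (8–15 kg) with free access to food and water, not pretreated. Drug was infused iv at constant rate into the cephalic vein. The rate (k0) was set so that vomiting would be expected about 10 min after the start of infusion. The total dose infused at vomiting was recorded. Relative k0 is the compound's k0 divided by the apomorphine k0.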

Rattus norvegicus [9] = species: Rattus norvegicus; test: Estimated dose giving a half-maximal decrease of the DA synthesis rate in the limbic system of rat brain; type: functional; method in brief: as §1
Canis familiaris [10] = test: Relative rate of administration of compound in dogs; type: functional, Canis lupus familiaris; method in brief: as §3
Canis familiaris [11] = species: Canis familiaris; test: Emetic activity in dogs given as total dose at which the animal vomits; type: functional, Canis lupus familiaris; method in brief: as §3
Canis lupus familiaris = test: Emetic activity in dogs by constant-rate intravenous infusion was measured

| Compound | ED50 (Rattus norvegicus [1]) | ED100 (Rattus norvegicus [2]) | ED50 (Rattus norvegicus [3]) | ED100 (Rattus norvegicus [4]) [nM/kg] | ED50 (Rattus norvegicus [5]) [µmol/kg] | Accumulation counts (Rattus norvegicus [6]) | Accumulation counts (Rattus norvegicus [7]) | TED (Canis familiaris [8]) [nM/kg] | ED50 (Rattus norvegicus [9]) [µmol/kg] | rel ko (Canis familiaris [10]) | TED (Canis familiaris [11]) [nM/kg] | rel ko (Canis lupus familiaris) |
| --- | --- | --- | --- | --- | --- | --- | --- | --- | --- | --- | --- | --- |
| CCCN(CCC)CC1CCc2c(O)cccc2C1 (centres undefined) | inactive | inactive | inactive | – | – | – | – | – | – | – | – | – |
| CCCN(CCC)C1Cc2cccc(O)c2C1 (centres undefined) | – | – | – | 350 | 0.063 | 13 | 108 | 25 | 0.059 | – | – | – |
| CCCN(CCC)CC1Cc2cccc(O)c2C1 (centres undefined) | – | – | – | 4500 | 0.96 | 25 | 89 | – | 0.67 | 9.1 | 292 | – |
| CCCN(CCC)C1Cc2ccc(O)cc2C1 (centres undefined) | – | – | – | 6500 | 1.44 | 23 | 89 | – | 1.25 | 9.9 | 247 | – |
| CCCN(CCC)C1CCCc2c(O)cccc2C1 (centres undefined) | inactive | inactive | inactive | – | – | – | – | – | – | – | – | – |
| CCCN(CCC)C1CCc2c(O)cccc2C1 (centres undefined) [5-OH-DPAT] | – | – | – | 40 | 0.009 | 25 | 76 | 4.7 | 0.011 | – | – | – |
| CN1CCc2cccc3c2[C@H]1Cc1ccc(O)c(O)c1-3 [APOMORPHINE] | – | – | – | 230 | 0.044 | 24 | 64 | 32.3 | 0.041 | – | – | 1 |
